ChEMBL document CHEMBL1143914, “Synthesis and cytotoxic activity of diosgenyl saponin analogues” (Bioorg Med Chem, 2008)
Active and inactive are the calls of the source. The rule behind the calls is not given here.

Experiments:
Assay type in all cases: functional, cell-based
[1] = system: HeLa; assay: Cytotoxicity against human HeLa cells after 72 hrs by MTT assay
Method in brief: (§1)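 Cells grown in DMEM with 10% FBS at 37 °C, 5% CO2. 2000 cells per well in 96-well plates, allowed to adhere. Compounds were dissolved in DMSO, diluted in medium and added at 0–30 µM, 8 wells per concentration, for 72 h. MTT at 0.5 mg/mL for 4 h, then DMSO solubilization and absorbance at 490 nm. IC50 from concentration plots; at least 2 independent assays.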

[2] = system: SK-N-SH; assay: Cytotoxicity against human SK-N-SH cells after 72 hrs by MTT assay; method in brief: as §1
[3] = system: MCF7; assay: Cytotoxicity against human MCF7 cells after 72 hrs by MTT assay; conditions: MCF7, 72 h; method in brief: as §1
[4] = system: MCF7; assay: Cell cycle arrest in human MCF7 cells assessed as G2 phase accumulation
[5] = system: SK-N-SH; assay: Cell cycle arrest in human SK-N-SH cells assessed as G1 phase accumulation

Structure (SMILES) | IC50 [1] [µM] | IC50 [2] [µM] | IC50 [3] [µM] | Activity [4] | Activity [5]
C[C@@H]1CC[C@@]2(OC1)O[C@H]1C[C@H]3[C@@H]4CC=C5C[C@@H](O[C@H]6O[C@@H](CO)[C@H](O)[C@@H](O)[C@@H]6NC(=O)CCCCC(=O)N[C@H]6[C@H](O[C@H]7CC[C@@]8(C)C(=CC[C@H]9[C@@H]%10C[C@@H]%11O[C@]%12(CC[C@@H](C)CO%12)[C@@H](C)[C@@H]%11[C@@]%10(C)CC[C@@H]98)C7)O[C@H](CO)[C@@H](O)[C@@H]6O)CC[C@]5(C)[C@H]4CC[C@]3(C)[C@H]1[C@@H]2C | > 20 | 19.5 | 19.2 |  | 
C[C@@H]1CC[C@@]2(OC1)O[C@H]1C[C@H]3[C@@H]4CC=C5C[C@@H](O[C@@H]6O[C@H](CO)[C@@H](O)[C@H](O)[C@H]6NC(=O)c6ccccc6)CC[C@]5(C)[C@H]4CC[C@]3(C)[C@H]1[C@@H]2C | 18 | 14.9 | 19.4 | Active | Active
CC(=O)N[C@H]1[C@H](O[C@H]2CC[C@@]3(C)C(=CC[C@H]4[C@@H]5C[C@@H]6O[C@]7(CC[C@@H](C)CO7)[C@@H](C)[C@@H]6[C@@]5(C)CC[C@@H]43)C2)O[C@H](CO)[C@@H](O)[C@@H]1O | 21.5 | 11.6 | 18.3 |  | 
C[C@@H]1CC[C@@]2(OC1)O[C@H]1C[C@H]3[C@@H]4CC=C5C[C@@H](O[C@@H]6O[C@H](CO)[C@@H](O)[C@H](O)[C@H]6NC(=O)CCCCC(=O)O)CC[C@]5(C)[C@H]4CC[C@]3(C)[C@H]1[C@@H]2C | > 20 | 16.3 | 11.3 |  | 
CC(=O)N[C@@H](C)C(=O)N[C@H]1[C@H](O[C@H]2CC[C@@]3(C)C(=CC[C@H]4[C@@H]5C[C@@H]6O[C@]7(CC[C@@H](C)CO7)[C@@H](C)[C@@H]6[C@@]5(C)CC[C@@H]43)C2)O[C@H](CO)[C@@H](O)[C@@H]1O | 20 | 15.3 | 11 |  | 
C[C@@H]1CC[C@@]2(OC1)O[C@H]1C[C@H]3[C@@H]4CC=C5C[C@@H](O[C@@H]6O[C@H](CO)[C@@H](O)[C@H](O)[C@H]6NC(=O)CCC(=O)O)CC[C@]5(C)[C@H]4CC[C@]3(C)[C@H]1[C@@H]2C | 13.9 | 14.1 | 22 |  | 
C[C@@H]1CC[C@@]2(OC1)O[C@H]1C[C@H]3[C@@H]4CC=C5C[C@@H](O[C@@H]6O[C@H](CO)[C@@H](O)[C@H](O)[C@H]6NC(=O)CCCCC6CCSS6)CC[C@]5(C)[C@H]4CC[C@]3(C)[C@H]1[C@@H]2C (stereo partly drawn) [ALPHA LIPOYL] | 7.3 | 4.8 | 6.9 |  | 
